Bioassay records from PubChem.
Most compounds without a hit are left out; they make up all but 4.1% or so of the library.
Efflux pump inh – blocks antifungal efflux pumps in multiplex yeast assay | inhibition, % at 10 µM | 330,000 tested, 0.44% active | S. cerevisiae Candida pump triplex, Nile Red efflux | AID 485275;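 active means plate passing quality check with inhibition over a set limit, or well fluorescence over plate mean plus 4 SD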;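 further: Nile Red retained in pooled yeast measured as flow cytometry median fluorescence; 0% = buffer negative control and 100% = Enniatin B positive control; higher means more Nile Red kept so more efflux inhibition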
SMARCA2 activ – increases SMARCA2 function in MMTV reporter cells | MG213 cells, MMTV-luciferase reporter, dexamethasone, overnight | activation, % at 9.1 µM | 370,000 tested, 1% active; in the data active means activation above about 7.8%;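 further: 0% = vehicle wells and 100% = reference activator wells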
TAG inh – inhibitors of triacylglycerol accumulation. H9c2 cells, Nile Red lipid (TAG) fluorescence; cells loaded with 200 µM oleic acid. inhibition, % at 12.5 µM. 230,000 tested, 0.66% active;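 active means pattern-corrected inhibition of lipid staining of at least 50% with the nuclear-stain viability signal not falling by more than 50%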;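 further: 0% = DMSO wells and 100% = triacsin C control wells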
Tb MetRS inh – Trypanosoma brucei MetRS inhibition; AID 624268; inhibition, % at 11.9 µM; 360,000 tested, 0.4% active; purified T. brucei MetRS, ATP depletion, Kinase-Glo luminescence;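 active means inhibition above a per-plate cutoff of the control wells' mean inhibition plus 3 SD, cut at about 5.5% in these data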;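 further: 0% = DMSO wells median and 100% = median of wells with control inhibitor compound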
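Material: parasite MetRS enzyme / Replication: singlicate, one well per compound / Signal: luminescence of leftover ATP / Schedule: 2 h aminoacylation at 25 °C after 15 min preincubation / Medium: HEPES-MgCl2-KCl buffer plus DTT, spermine, BSA, pyrophosphatase / Doses: 11.9 µM single point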
AHR act – human AHR activation; P35869; AHR-responsive luciferase reporter cells, luminescence; activation, % at 5 µM; 320,000 tested, 2.5% active; in the data active means activation above about 47%;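 further: 0% = vehicle wells and 100% = reference agonist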
Target sequence (P35869 whole entry, looked up): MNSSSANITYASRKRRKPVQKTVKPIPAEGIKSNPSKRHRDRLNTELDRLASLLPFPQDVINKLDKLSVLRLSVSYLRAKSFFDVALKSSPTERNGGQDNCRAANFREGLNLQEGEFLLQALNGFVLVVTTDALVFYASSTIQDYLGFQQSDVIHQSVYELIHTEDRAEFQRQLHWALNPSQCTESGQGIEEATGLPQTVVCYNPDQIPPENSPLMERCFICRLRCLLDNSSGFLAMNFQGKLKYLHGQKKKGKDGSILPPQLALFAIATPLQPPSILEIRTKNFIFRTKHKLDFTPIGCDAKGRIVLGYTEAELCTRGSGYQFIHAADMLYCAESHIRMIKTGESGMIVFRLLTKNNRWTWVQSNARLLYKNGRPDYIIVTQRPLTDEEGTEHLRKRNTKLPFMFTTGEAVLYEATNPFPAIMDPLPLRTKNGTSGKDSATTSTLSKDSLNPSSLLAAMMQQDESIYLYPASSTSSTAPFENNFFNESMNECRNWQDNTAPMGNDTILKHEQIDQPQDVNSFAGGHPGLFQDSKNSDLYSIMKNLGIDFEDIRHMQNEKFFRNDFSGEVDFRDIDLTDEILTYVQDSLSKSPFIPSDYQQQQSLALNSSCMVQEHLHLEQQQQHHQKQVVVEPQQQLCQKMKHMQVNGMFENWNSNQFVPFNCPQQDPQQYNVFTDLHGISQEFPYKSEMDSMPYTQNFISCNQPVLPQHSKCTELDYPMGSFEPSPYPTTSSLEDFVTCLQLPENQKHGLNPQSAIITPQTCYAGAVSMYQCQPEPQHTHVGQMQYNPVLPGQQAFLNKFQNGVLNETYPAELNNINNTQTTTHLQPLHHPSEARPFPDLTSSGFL
An asterisk follows results filed as active; · = no result shown.

SMILES	Efflux pump inh	SMARCA2 activ	TAG inh	Tb MetRS inh	AHR act
S=C(Nc1ccc(Cl)cc1)Nc1cccc2cnccc12	-0.2	-0.8	·	0.4	41.3
CCCCOc1nc(N2CCOCC2)nc(C)c1[N+](=O)[O-]	0.0	-1.5	-0.2	-0.2	9.0
N#Cc1cnc(SCC(=O)Nc2ccccc2C(F)(F)F)nc1N	-0.4	-1.2	·	-0.2	2.2
S=C(NCc1ccc2c(c1)OCO2)NC1CCN(Cc2ccccc2)CC1	-0.1	-4.0	·	-0.5	-1.0
Cn1c(=O)c(/C=C/c2ccc(F)cc2)nc2ccccc21	·	-0.9	19.6	-0.4	·
COC(=O)c1sccc1NC(=O)c1ccc(C)s1	0.1	3.3	11.5	-0.2	50.3*
Cc1sc2nc(CSCC(=O)Nc3ccc(C(F)(F)F)cc3)[nH]c(=O)c2c1C	0.2	-3.4	-8.1	-0.4	58.9*
CC(C)(C)c1ccc(Cn2c(=N)n(CC(O)c3ccco3)c3ccccc32)cc1 (centres undefined)	0.3	·	107.1*	-0.1	3.0
Nc1cnnc(N/N=C\c2ccccc2)c1Cl	-0.2	3.8	3.4	-0.5	23.5
CC(C)Sc1cc(N2CCCC2)nc(-c2ccccc2)n1	0.0	-0.2	·	0.6	-1.0
COc1cc(C(=O)NC2CCN(C)CC2)ccc1Nc1ncc2c(n1)N(C1CCCCC1)CCC(=O)N2C	·	-0.7	96.0*	-0.3	·
C=CCCC1CN(Cc2ccc(OC)cc2)S(=O)(=O)c2c(F)cccc2O1 (centres undefined)	·	-1.3	·	·	·
O=c1[nH]n(-c2ccc(F)cc2)c2ncccc12	0.2	1.4	·	-0.3	16.9
CN(CC(=O)Nc1ccc(F)c(F)c1F)C(=O)c1ccc2c(c1)NC(=O)CS2	0.1	-0.4	7.8	0.4	4.6
O=[N+]([O-])c1cccc(-c2nc(-c3ccccn3)no2)c1	0.0	5.1	0.2	-0.8	67.8*
CC(C)c1ccc(NC(=S)NC2CCCCCC2)cc1	0.0	-0.5	-16.9	0.2	11.7
C/C(=N\NC(=O)CCc1ccccc1)C1C(=O)c2ccccc2C1=O	0.0	3.8	11.0	-0.6	11.2
COc1ccc(-c2nnc(SCC(=O)N/N=C(\C)c3ccc(-c4ccccc4)cc3)n2-c2ccc(C)cc2)cc1	·	-6.8	·	·	·
O=c1[nH]cnc2c1nnn2C1OC(CO)C(O)C1O (centres undefined)	·	5.4	·	0.4	·
Cc1ccc(NCc2nc3ccccc3n2C)c(C)c1	-0.1	2.2	·	0.2	76.3*
CC(C)CC(=O)N1CCc2cc(S(=O)(=O)N(C)Cc3ccco3)ccc21	·	-3.8	·	·	·
Cc1ccc(C)c2c(N)c3c(nc12)CCCCC3 (tested in a mixture with another compound)	-0.1	0.9	12.1	-0.6	47.2*
O=C(COc1ccccc1[N+](=O)[O-])Nc1ccc(Br)cc1	0.1	6.3	5.7	0.9	52.7*
Cc1cccc(NC(=O)CCc2c(C)nn(-c3ccc(N4CCOCC4)nn3)c2C)c1	-0.1	1.4	·	-0.8	6.0
COC(=O)[C@H](C(C)C)N(CCCc1cn(Cc2ccc(C)cc2)nn1)S(=O)(=O)c1ccccc1Br	·	-3.4	·	·	·
SMILES	Efflux pump inh	SMARCA2 activ	TAG inh	Tb MetRS inh	AHR act
O=Nc1c(O)c2ccccc2c2ccccc12	-0.3	-8.2	98.5*	-0.1	13.1
COc1ccc(-c2[nH]c(-c3ccc(C)cc3)nc2SCC(=O)Nc2nccs2)cc1	0.6	-4.2	11.8	-0.5	55.4*
CC(=O)c1ccc(N2CCN(C(=S)NCc3ccco3)CC2)cc1	0.0	-3.0	4.7	0.2	0.3
COc1ccccc1C=NNC(=O)c1ccccc1OCCOc1ccccc1	0.4	-0.3	-46.3	-0.3	51.4*
COCc1c(C#N)c(NCCc2ccccc2)nc(C)c1[N+](=O)[O-]	1.6	-2.4	·	-1.2	78.0*
NC(=S)N/N=C/c1ccc(-c2ccc(SC(F)F)cc2)o1	0.1	-6.1	18.4	-0.7	53.2*
CCc1nc(SCC(=O)c2ccc(Cl)s2)c2oc3ccccc3c2n1	0.0	·	·	-0.4	60.0*
O=C(CSc1nc2ncc(Br)cc2[nH]1)Nc1ccc2c(c1)OCO2	0.0	0.4	-0.1	66.6*	50.1*
Nc1c(C(=O)c2ccc(Cl)cc2)sc2nc3c(cc12)CCC3	0.1	5.4	·	-0.7	53.2*
CSc1ccc(C2N=C(c3ccccc3)NO2)cc1 (centres undefined)	0.1	·	·	0.1	58.3*
COC(=O)Cc1nnc(Nc2cccc(C)c2)c2ccccc12	-0.1	-4.8	-2.8	0.2	61.5*
CCOC(=O)C(/C(C)=N/NC(=O)C1CC1c1ccccc1)C(C)C (centres undefined)	0.0	-0.6	·	-0.5	2.1
CCN(C(=O)[C@@H]1CC(=O)O[C@@H]1c1ccccc1)c1ccccc1	·	-0.4	·	·	·
Cc1nn(-c2ccc(Cl)cc2)c2sc(C(=O)c3c(N)n(C)c(=O)n(C)c3=O)cc12	0.2	-3.7	2.4	-0.1	47.1*
O=[N+]([O-])CC(=Nc1ccc(F)cc1)N/N=C\c1oc(O)c2ccccc12	0.2	·	·	·	53.7*
Cc1cc(C(=O)Nc2ccc(F)cc2)n(-c2ccccc2)n1	·	-1.9	·	·	·
CCOC(=O)c1c(C)n(C)c2ccc(OC)c([N+](=O)[O-])c12	0.0	1.6	·	-0.4	55.5*
Cc1ccc(NC(=S)NNC(=S)NC2CCCCC2)cc1	0.1	3.5	-2.9	-0.9	50.3*
COC(=O)Nc1nnc(-c2ccccc2Cl)s1	0.1	4.7	-5.5	-0.7	54.5*
Fc1ccc(OCc2cc(-c3ccccc3)no2)cc1	0.1	3.9	·	-0.8	-3.5
CCOC(=O)[C@@H]1CSCCS(=O)(=O)N1Cc1ccc(C(F)(F)F)cc1	·	-2.5	·	·	·
Cc1ccc2nc(SCC(=O)Nc3c(F)cccc3F)[nH]c2c1	0.1	0.6	6.8	0.5	25.9
O=C(Nc1ccccc1N1CCCCC1)c1cc(S(=O)(=O)N2CCOCC2)ccc1Cl	0.1	-0.7	-4.6	-0.5	5.3
COc1ccc(CNC(=O)CCCn2c(=S)[nH]c3cc4c(cc3c2=O)OCO4)cc1	-0.1	2.4	·	0.0	2.1
CSc1nc2sc3c(c2c(=O)[nH]1)CCC(C)C3 (centres undefined)	-0.2	0.6	·	-0.2	68.7*
SMILES	Efflux pump inh	SMARCA2 activ	TAG inh	Tb MetRS inh	AHR act
COc1ccc(S[C@]2(C(=O)N3CCOCC3)CC(=O)N(S(=O)(=O)c3ccc(F)cc3)[C@@H]2c2ccc(OC)cc2)cc1	·	-0.6	·	·	·
COC(=O)[C@]12C[C@H](CC(=O)NCc3ccccc3)C(=O)N(Cc3ccc(Cl)cc3Cl)C1=C[C@H](C(C)(C)C)O[C@@H]2C	·	-5.0	·	·	·
Cc1ccccc1N=Nc1ccc(O)c2ncccc12	-0.2	2.0	85.9*	-1.0	2.5
Brc1ccc(-c2nc(N/N=C/c3cccnc3)c3ccccc3n2)cc1	0.0	6.7	12.9	-2.9	42.6
CN(C)C=Nc1ccc2nc3c(cc2c1)[nH]c1ccccc13	0.1	7.6	·	0.3	70.9*
CCC(CC)CN1CCC(CN2C(=S)NC[C@@H]2Cc2ccccc2)CC1	·	6.7	·	·	·
